For one series, the system named is 231-BR cells. In words: MTT in vitro cytotoxicity assay. It counts as cell-based. To be noted: Homo sapiens, 72 h, read-out: IC50 values and maximal toxicity. Summed up: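 231-BR cells seeded at 2,000/well 24 h before compound addition. Ethanol drug stocks were serially diluted into culture medium and added to triplicate wells, then cultured 72 h. Viable cells were read by MTT, normalized to drug-free viable cells at endpoint. At least 3 independent experiments.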

In another series the test system is neuronal tubulin. In words: fluorescence-enhanced tubulin polymerization assay. It counts as biochemical. To be noted: ratio of tubulin polymerization ED50 values.
Series [1] concerns experimental brain metastases. To be noted: 2 experimental brain metastasis models, radiolabeled drug; cited from earlier work.
In series [2] the test system is intracerebrally implanted MDA-MB-435, Lu7187 and Lu7466 tumor cells. To be noted: cited from earlier work; for growth of intracerebrally implanted tumor cells: MDA-MB-435, Lu7187 and Lu7466 cells.
Another series has as its system 231-BR primary tumors. The series can be described thus: breast primary tumor model. It counts as in vivo, mouse.
A further series relates to 231-BR brain metastases. The series can be described thus: experimental brain metastasis model. The class given is in vivo, mouse.
The subject of series [3] is breast cancer brain metastases. To be noted: phase II, cited from earlier work.
For series [4] the following is noted: mice, favorable half-life; cited from earlier work.
The subject of series [5] is breast cancer brain metastases. To be noted: phase II, cited from earlier work. The source holds these as a separate data set.

Consider five compounds from article PMC7489285 (Molecular cancer therapeutics, 2012).

Some results are limits rather than exact numbers.

What is called IC50 is the concentration that gives 50% inhibition. `CC(=O)O[C@@]12CO[C@@H]1C[C@H](O)[C@@]1(C)C(=O)[C@H](O)C3=C(C)[C@@H](OC(=O)[C@H](O)[C@@H](NC(=O)OC(C)(C)C)c4ccccc4)C[C@@](O)([C@@H](OC(=O)c4ccccc4)[C@H]21)C3(C)C` [Docetaxel]: the IC50 in the series on 231-BR cells was < 10 nM. The “ED50 compound/ ED50 paclitaxel” value in the series on neuronal tubulin amounted to 1.07.

Consider `CC(=O)O[C@H]1C(=O)[C@@]2(C)[C@H]([C@H](OC(=O)c3ccccc3)[C@]3(O)C[C@H](OC(=O)[C@H](O)[C@@H](NC(=O)c4ccccc4)c4ccccc4)C(C)=C1C3(C)C)[C@]1(OC(C)=O)CO[C@@H]1C[C@@H]2O` [Paclitaxel], for which the “experimental lesions with sufficient uptake to show a cytotoxic response” value in series [1] is 10%. For the same compound, in the series on 231-BR cells, the IC50 was < 10 nM. In addition, in [2], the “growth of intracerebrally implanted tumor cells” value was “nonsignificant effects”. The “amount of acetylated tubulin-α in primary tumors” value with 231-BR primary tumors (18 mg/kg i.v. every 4 days ×3, immunofluorescence) is listed as “increase”. The “estimated tumor growth rate (slope) of log10 tumor volume” value with 231-BR primary tumors (18 mg/kg i.v. every 4 days ×3 from day 37, days 41 to 48) is on record as −0.0450 ± 0.00743. Also, in the series on 231-BR brain metastases (18 mg/kg ×3, early or late, all points not significant), the “prevention of brain metastatic colonization” value is recorded as “ineffective”. Besides, the “Ki67-positive 231-BR cells in brain metastases (proliferation), mean” value with 231-BR brain metastases (day 28, 48 hours after final late 18 mg/kg treatment, vehicle 56.0% ± 2.22%) is given as 54.4% ± 1.91%.

`C=CC[C@H]1C(=O)C(C)(C)[C@@H](O)CC(=O)O[C@H](c2ccc3sc(C)nc3c2)C[C@@H]2O[C@]2(C)CCC[C@H](C)[C@@H]1O` [Sagopilone]: in [2], the “growth of intracerebrally implanted tumor cells” value is listed as “reduced the growth” and the weight loss is 6%. Further, in series [2] (mice, favorable AUC and half-life), the BBB penetration entry is given as “crossed the BBB”. Besides, the “patients achieving partial responses” value in series [3] (progressive brain metastases after whole brain radiation therapy, two patients) is on record as 13.3%. Also, in series [3], the median progression-free survival is on record as 1.4 months and the overall survival was 5.3 months.

For `C/C(=C\c1csc(C)n1)[C@@H]1C[C@@H]2O[C@]2(C)CCC[C@H](C)[C@H](O)[C@@H](C)C(=O)C(C)(C)[C@@H](O)CC(=O)N1` [ixabepilone], the IC50 in the series with 231-BR cells is < 10 nM. Further, in the series on 231-BR brain metastases (mice, initial 2 doses of 5 mg/kg), the “toxicity of initial doses” value is on record as “significant toxicity”.

As for `C/C(=C\c1csc(C)n1)[C@@H]1C[C@@H]2O[C@]2(C)CCC[C@H](C)[C@H](O)[C@@H](C)C(=O)C(C)(C)[C@@H](O)CC(=O)O1` [patupilone], the brain distribution result in series [4] was “Significant brain distribution”. In series [5] (6 of 31), the “partial responses, patients” value was 19%. Moreover, the “stable disease, patients” value in series [5] (9 of 31) is 29%. In series [5], the “incidence of peripheral neuropathy” value is 27%.
